Experimental findings from article PMC6457116 (ACS chemical biology, 2018) are described below.

In this data set the test system is IMR-90 human lung fibroblasts. The experiment in a line: Mammalian cell viability, Cell Titer Glo. In kind it is cell-based. To be noted: 1 μg mL^−1 doxorubicin. Summed up: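 IMR-90 fibroblasts from ATCC, grown in EMEM with 10% FBS and Pen-Strep at 37 °C, 5% CO2, split 1:3 at confluence. Seeded 20,000 cells/well and left overnight to adhere. Then treated 24 h or 48 h with 50 μM test compound (0.5% DMSO), 0.5% DMSO, 10% DMSO or doxorubicin hydrochloride (given as 1 μg mL−1 and 1.7 μM). CellTiter-Glo ATP luminescence, no-cell background. Percent death versus 0.5% DMSO.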

For the compound `COc1cccc2c1C(=O)c1c(O)c3c(c(O)c1C2=O)C[C@@](O)(C(=O)CO)C[C@@H]3O[C@H]1C[C@H](N)[C@H](O)[C@H](C)O1` [doxorubicin], under “24 h”, the cells dead is 50%. Moreover, where the note is “48 h”, the “cell death (in words)” value was “near complete cell death”.
